The assay has as its target T1, hCCK2R (Homo sapiens, UniProt P32239).
T1 sequence (P32239 1-447): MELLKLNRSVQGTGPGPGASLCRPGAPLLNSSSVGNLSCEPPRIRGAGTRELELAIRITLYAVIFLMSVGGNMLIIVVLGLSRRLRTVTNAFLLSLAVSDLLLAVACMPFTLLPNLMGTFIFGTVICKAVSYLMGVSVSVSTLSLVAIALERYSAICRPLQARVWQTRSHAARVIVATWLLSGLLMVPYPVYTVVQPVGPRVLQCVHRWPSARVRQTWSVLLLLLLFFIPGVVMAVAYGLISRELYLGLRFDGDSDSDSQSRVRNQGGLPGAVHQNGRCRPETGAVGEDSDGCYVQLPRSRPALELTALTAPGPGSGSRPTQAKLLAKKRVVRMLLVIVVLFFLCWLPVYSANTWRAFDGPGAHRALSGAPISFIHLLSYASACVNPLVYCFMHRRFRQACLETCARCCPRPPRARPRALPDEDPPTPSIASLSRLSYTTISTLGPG
Briefly: Competitive binding assay. The note with it: against probe 3 (15 nM); concentration range 10^-5 to 10^-12 M. The essentials:
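HEK-293 cells engineered to overexpress hCCK2R and hMC4R, kept in selective medium and seeded at 240,000 cells/well in six-well plates (~1 × 10^6 cells at 90% confluence). Medium replaced with test compound (10^-5 to 10^-12 M, twelve levels) plus 15 nM Eu-labelled CCK4 probe in binding buffer for 1 h, 37 °C, CO₂. Cells pelleted and washed three times in basic buffer. DELFIA enhancement for 1 h, 37 °C. Supernatant read by TRF. Ki reported with SEM.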

The values below come from PMC4380538 (Bioorganic & medicinal chemistry, 2015).

Each structure is given as a SMILES string. “Also recorded” adds a separate entry of the source.

In the case of `NC(=O)[C@H](CO)NC(=O)CCCCCn1cc(CN(Cc2cn(CCCCCC(=O)N[C@@H](CO)C(N)=O)nn2)Cc2cn(CCCCCC(=O)N[C@@H](CO)C(N)=O)nn2)nn1` [Compound 15], the “Competitive inhibition of probe 3 binding (in words)” value was “not competitive inhibitors; also recorded: did not interfere with the binding and uptake of probe 3”.

`NC(=O)[C@H](CO)NC(=O)CCCCCn1cc(COc2cc(OCc3cn(CCCCCC(=O)N[C@@H](CO)C(N)=O)nn3)cc(OCc3cn(CCCCCC(=O)N[C@@H](CO)C(N)=O)nn3)c2)nn1` [Compound 16]: the “Competitive inhibition of probe 3 binding (in words)” value is “not competitive inhibitors; also recorded: did not interfere with the binding and uptake of probe 3”.
